Measured values as given in ChEMBL document CHEMBL1155269, “Synthesis and antibacterial activity of some new heterocycles incorporating phthalazine” (2009).

Key:
Bacillus thuringiensis = assay: Antibacterial activity against Bacillus thuringiensis at 2 mg/ml after 24 hrs by agar diffusion assay; type: functional; conditions: read-out: DIZ
Outline: (§1)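 Agar diffusion; compounds applied as 2 mg ml−1 solutions in DMSO to agar media seeded with the test bacterium (cultures maintained on nutrient agar). DMSO-only control included for each organism; ampicillin and chloramphenicol references at 2 mg ml−1. Plates incubated 24 h at 30 °C, then inhibition zone diameter (mm) measured.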

Escherichia coli = assay: Antibacterial activity against Escherichia coli at 2 mg/ml after 24 hrs by agar diffusion assay; type: functional; conditions: read-out: DIZ; outline: as §1

SMILES | zone of inhibition at 2000 µg/mL (Bacillus thuringiensis) | zone of inhibition at 2000 µg/mL (Escherichia coli)
N#CC(C(=O)N1NC(=O)C2C3c4ccccc4C(c4ccccc43)C2C1=O)=C1SCCS1 (centres undefined) | 13 mm | 
N=c1oc2ccccc2cc1C(=O)N1NC(=O)C2C3c4ccccc4C(c4ccccc43)C2C1=O (centres undefined) | 20 mm | 12 mm
CC1=Nc2c(s/c(=N\N)n2-c2ccccc2)C(=O)N2C(=O)C3C4c5ccccc5C(c5ccccc54)C3C(=O)N12 (centres undefined) | 19 mm | 13 mm
O=C1C2C3c4ccccc4C(c4ccccc43)C2C(=O)N2C(=O)c3sc(=S)n(-c4ccccc4)c3N=CN12 (centres undefined) | 13 mm | 12 mm
N#CC(Br)C(=O)N1NC(=O)C2C3c4ccccc4C(c4ccccc43)C2C1=O (centres undefined) | 16 mm | 20 mm
CC1=Nc2c(sc(=S)n2-c2ccccc2)C(=O)N2C(=O)C3C4c5ccccc5C(c5ccccc54)C3C(=O)N12 (centres undefined) | 16 mm | 11 mm
N#CC(Br)(Br)C(=O)N1NC(=O)C2C3c4ccccc4C(c4ccccc43)C2C1=O (centres undefined) | 27 mm | 29 mm
N#CC(C(=O)N1NC(=O)C2C3c4ccccc4C(c4ccccc43)C2C1=O)=C1SCCCS1 (centres undefined) | 15 mm | 16 mm
CSC(=S)C(C#N)C(=O)N1NC(=O)C2C3c4ccccc4C(c4ccccc43)C2C1=O (centres undefined) | 22 mm | 22 mm
O=C1NN(C(=O)c2cc3ccccc3oc2=O)C(=O)C2C3c4ccccc4C(c4ccccc43)C12 (centres undefined) | 16 mm | 15 mm
CS/C(Nc1ccccc1)=C(/C#N)C(=O)N1NC(=O)C2C3c4ccccc4C(c4ccccc43)C2C1=O (centres undefined) | 26 mm | 30 mm
Nc1c(C(=O)N2NC(=O)C3C4c5ccccc5C(c5ccccc54)C3C2=O)sc(=S)n1-c1ccccc1 (centres undefined) | 16 mm | 11 mm
Cc1cc(C)c2c(N/N=C(\C#N)C(=O)N3NC(=O)C4C5c6ccccc6C(c6ccccc65)C4C3=O)n[nH]c2n1 (centres undefined) | 20 mm | 30 mm
CC1(C)S[C@@H]2[C@H](NC(=O)[C@H](N)c3ccccc3)C(=O)N2[C@H]1C(=O)O [AMPICILLIN] | 19 mm | 18 mm
O=C(N[C@H](CO)[C@H](O)c1ccc([N+](=O)[O-])cc1)C(Cl)Cl [CHLORAMPHENICOL] | 20 mm | 23 mm
